Laboratory results reported in ChEMBL document CHEMBL1129484, “Selectively cytotoxic diterpenes from Euphorbia poisonii” (J Med Chem, 1996).
Values after ≈ are worked out from the molar mass of the structure shown.

What was measured:
MCF7 = experiment: Cytotoxicity on breast carcinoma (MCF-7) cell line; type: functional; conditions: Homo sapiens, read-out: ED50 (the source's name)
Summary of the method: (§1)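 Human solid tumour cell line panel tested at the Purdue Cancer Center with a 7-day MTT viability assay under standard protocols. Cell lines were A-549 lung, MCF-7 breast, HT-29 colon, A-498 kidney, PC-3 prostate and PACA-2 pancreatic. Adriamycin served as positive control.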

A498 = experiment: Cytotoxicity on kidney carcinoma (A-498) cell line; type: functional; conditions: Homo sapiens, read-out: ED50 (the source's name); summary of the method: as §1
A549 = experiment: Cytotoxicity on lung carcinoma (A-549) cell line; type: functional; conditions: Homo sapiens, read-out: ED50 (the source's name); summary of the method: as §1
PC-3 = experiment: Cytotoxicity on prostate adenocarcinoma (PC-3) cell line; type: functional; conditions: Homo sapiens, read-out: ED50 (the source's name); summary of the method: as §1
HT-29 = experiment: Cytotoxicity on adenocarcinoma (HT-29 colon) cell line; type: functional; conditions: Homo sapiens, read-out: ED50 (the source's name); summary of the method: as §1
MIA PaCa-2 = experiment: Cytotoxicity on pancreatic carcinoma (PACA-2) cell line; type: functional; conditions: Homo sapiens, read-out: ED50 (the source's name); summary of the method: as §1
[1] = Lethal concentration against Brine Shrimp; type: organism-based; conditions: artemia, in vivo
Summary of the method: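 Brine shrimp lethality test run by a standard protocol on partitioned fractions, pooled chromatographic fractions and isolated compounds. LC50 values were determined and expressed in µg/mL.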

In the case of `C=C(C)[C@]12C[C@@H](C)[C@@]34OC(Cc5ccccc5)(O[C@@H]1C3C=C(CO)C[C@]1(O)C(=O)C(C)=CC41)O2` (some centres undefined), the EC50 (MCF7) is reported as 30.9 µg/mL (≈ 66.5 µM), the EC50 (A498) is reported as 1.97 µg/mL (≈ 4.24 µM) and the EC50 (A549) is reported as 5.41 µg/mL (≈ 11.6 µM). For the same compound, the EC50 (PC-3) was 4.56 µg/mL (≈ 9.82 µM), the EC50 (HT-29) was 7.41 µg/mL (≈ 16 µM) and the EC50 (MIA PaCa-2) was 3.55 µg/mL (≈ 7.64 µM).

With `CC(=O)OCC1=C[C@H]2[C@@H]3C(C)(C)[C@]3(OC(=O)Cc3ccccc3)C[C@@H](C)[C@]2(O)C2C=C(C)C(=O)[C@@]2(O)C1` (some centres undefined) the EC50 (MCF7) was 41.3 µg/mL (≈ 81.1 µM), the EC50 (A498) was 1.59 µg/mL (≈ 3.13 µM) and the EC50 (A549) was 26.1 µg/mL (≈ 51.2 µM). The EC50 (PC-3) was 35.1 µg/mL (≈ 69 µM), the LC50 [1] was 12 µg/mL (≈ 23.7 µM) and the EC50 (HT-29) was 29.5 µg/mL (≈ 57.9 µM). For the same compound, the EC50 (MIA PaCa-2) was 26.9 µg/mL (≈ 52.9 µM).

For `C/C=C(/C)C(=O)O[C@@]12C[C@@H](C)[C@]3(O)C4C=C(C)C(=O)[C@@]4(O)CC(COC(C)=O)=C[C@H]3[C@@H]1C2(C)C` (some centres undefined), the EC50 (MCF7) was 41.8 µg/mL (≈ 88.4 µM), the EC50 (A498) was 2.18 µg/mL (≈ 4.61 µM) and the EC50 (A549) was 18.9 µg/mL (≈ 40 µM). It also gave an EC50 (PC-3) of 27.7 µg/mL (≈ 58.6 µM), an LC50 [1] of 191 µg/mL (≈ 404 µM) and an EC50 (HT-29) of 30.8 µg/mL (≈ 65.1 µM). The EC50 (MIA PaCa-2) was 30.3 µg/mL (≈ 64.2 µM).

`COc1cccc2c1C(=O)c1c(O)c3c(c(O)c1C2=O)C[C@@](O)(C(=O)CO)C[C@@H]3O[C@H]1C[C@H](N)[C@H](O)[C@H](C)O1` [DOXORUBICIN] gave an EC50 (A498) of 1.87 µg/mL (≈ 3.44 µM) and an EC50 (MIA PaCa-2) of 1.63 µg/mL (≈ 3 µM).

For `C/C=C(/C)C(=O)O[C@@]12C[C@@H](C)[C@]3(O)C4C=C(C)C(=O)[C@@]4(O)CC(CO)=C[C@H]3[C@@H]1C2(C)C` (some centres undefined), the EC50 (MCF7) was 69.9 µg/mL (≈ 162 µM), the EC50 (A498) was 46 µg/mL (≈ 107 µM) and the EC50 (A549) was 11.6 µg/mL (≈ 26.9 µM). The EC50 (PC-3) was 17.9 µg/mL (≈ 41.6 µM), the LC50 [1] was 115 µg/mL (≈ 266 µM) and the EC50 (HT-29) was 26.5 µg/mL (≈ 61.6 µM). For the same compound, the EC50 (MIA PaCa-2) was 37.2 µg/mL (≈ 86.5 µM).

For `CC1=CC2[C@@]3(O)[C@H](C)C[C@]4(OC(=O)CCCCCCC[C@H]5C[C@@H]5C)[C@H]([C@@H]3C(C)=C(CO)C[C@]2(O)C1=O)C4(C)C` (some centres undefined), the EC50 (A549) was 2.85 µg/mL (≈ 5.25 µM), the EC50 (PC-3) was 2.44 µg/mL (≈ 4.5 µM) and the EC50 (MIA PaCa-2) was 1.92 µg/mL (≈ 3.54 µM).

In the case of `C=C(C)[C@]12C[C@@H](C)[C@@]34OC(Cc5ccccc5)(O[C@@H]1[C@@H]3C=C(COC(=O)Cc1ccc(O)c(OC)c1)C[C@]1(O)C(=O)C(C)=CC41)O2` (some centres undefined), the EC50 (MCF7) is reported as 4.29 µg/mL (≈ 6.82 µM), the EC50 (A498) is reported as 1.08 µg/mL (≈ 1.72 µM) and the EC50 (A549) is reported as 1.12 µg/mL (≈ 1.78 µM). The EC50 (PC-3) was 2.9 µg/mL (≈ 4.61 µM), the LC50 [1] was 281 µg/mL (≈ 447 µM) and the EC50 (HT-29) was 3 µg/mL (≈ 4.77 µM). It also gave an EC50 (MIA PaCa-2) of 2.44 µg/mL (≈ 3.88 µM).
